Assay results taken from ChEMBL document CHEMBL1123757, “Selective thromboxane synthetase inhibitors and antihypertensive agents. New derivatives of 4-hydrazino-5H-pyridazino[4,5-b]indole, 4-hydrazinopyridazino[4,5-a]indole, and related compounds” (J Med Chem, 1987).
Calls of active or inactive are those of the source. No cut-off for these calls is given here.

What was measured:
Cavia porcellus [1] = experiment: Ex vivo inhibition of platelet aggregation induced by AA at 100 mg/kg; type: functional
Procedure, shortened: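 Fasted male or female guinea pigs (250–300 g, five per group) dosed orally in normal saline or saline with 0.2% (carboxymethyl)cellulose/1.0% Tween 80; controls given vehicle. Under ether, cardiac blood collected into 3.8% citrate. PRP adjusted to […] and aggregation induced by ADP (second wave) or AA, read by absorbance aggregometry. PGE2 and TXB2 measured by RIA.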

Rattus norvegicus [2] = experiment: Antihypertensive activity in spontaneously hypertensive rats (SHR) measured by percentage fall in cardiac rhythm (CR) at 1 mg/kg administered intraperitoneally at 3 h; type: functional, Heart; details: route intraperitoneal
Procedure, shortened: (§1)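 Unanesthetized Okamoto-strain SHR, male and female, 8 weeks old, 300–350 g, systolic pressure ≥190 mmHg, heart rate 400–650 beats/min; five animals per dose. Given ip at 2.5 mL/kg, dissolved or suspended in normal saline or saline with 0.2% (carboxymethyl)cellulose and 1.0% Tween 80. Tail AP and CR recorded by mechanical transduction at set times; reported as percentage fall from control.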

Rattus norvegicus [3] = experiment: Antihypertensive activity in spontaneously hypertensive rats (SHR) measured by percentage fall in cardiac rhythm (CR) at 1 mg/kg administered intraperitoneally at 5 h; type: functional, Heart; details: route intraperitoneal; procedure, shortened: as §1
Homo sapiens [4] = species on record: Homo sapiens; experiment: In vitro inhibition of platelet aggregation induced by AA (PRP incubated for 60 minutes at 37 degree C) at 10e-5 M;No significance; type: functional
Procedure, shortened: (§2)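 Human venous blood anticoagulated with 3.8% sodium citrate (1:9). PRP from centrifugation at 800 rpm for 10 min at room temperature. Count adjusted with PPP to […]. Compound in saline with 10% ethylene glycol is added to PRP and incubated at 37 °C before the agonist. Agonists: ADP 2×10^-5 M, AA 0.6 mM, PGH2 2.8 μM, adrenaline 0.6 μM. Born absorbance aggregometry; n = 5.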

Homo sapiens [5] = species on record: Homo sapiens; experiment: In vitro inhibition of platelet aggregation induced by ADP-II (PRP incubated for 5 minutes at 37 degree C) at 10e-5 M;No significance; type: functional; procedure, shortened: as §2
Rattus norvegicus [6] = experiment: Antihypertensive activity in spontaneously hypertensive rats (SHR) measured by percentage fall in arterial pressure (AP) at 1 mg/kg administered intraperitoneally at 1 h; type: functional, Artery; details: route intraperitoneal; procedure, shortened: as §1
Rattus norvegicus [7] = experiment: Percent increase in cardiac rhythm, directly measured on carotid (iv on the jugular vein) of spontaneously hypertensive rats at 1 mg/kg after 30 minutes; details: Heart, 0.5 h, read-out: Inhibition
Rattus norvegicus [8] = experiment: Percent fall in systolic blood pressure, directly measured on carotid (iv on the jugular vein) of spontaneously hypertensive rats at 1 mg/kg after 120 minutes; type: functional, Artery
Procedure, shortened: (§3)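 Anesthetized (sodium pentobarbital, 70 mg/kg) male and female Okamoto SHR, 8 weeks old, 300–350 g. Given iv into the jugular vein in normal saline. Arterial pressure and cardiac rhythm are recorded directly from the carotid by polygraph at set times after dosing. Each is expressed as percent change from the pre-dose control value.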

Rattus norvegicus [9] = experiment: Percent fall in systolic blood pressure, directly measured on carotid (iv on the jugular vein) of spontaneously hypertensive rats at 1 mg/kg after 15 minutes; type: functional, Artery; procedure, shortened: as §3
Rattus norvegicus [10] = experiment: Percent fall in systolic blood pressure, directly measured on carotid (iv on the jugular vein) of spontaneously hypertensive rats at 1 mg/kg after 30 minutes; type: functional, Artery; procedure, shortened: as §3
Rattus norvegicus [11] = experiment: Percent fall in systolic blood pressure, directly measured on carotid (iv on the jugular vein) of spontaneously hypertensive rats at 1 mg/kg after 5 minutes; type: functional, Artery; procedure, shortened: as §3
Rattus norvegicus [12] = experiment: Percent fall in systolic blood pressure, directly measured on carotid (iv on the jugular vein) of spontaneously hypertensive rats at 1 mg/kg after 60 minutes; type: functional, Artery; procedure, shortened: as §3
Rattus norvegicus [13] = experiment: Percent fall in systolic blood pressure, directly measured on carotid (iv on the jugular vein) of spontaneously hypertensive rats at 1 mg/kg after 75 minutes; type: functional, Artery; procedure, shortened: as §3
Rattus norvegicus [14] = experiment: Antihypertensive activity in spontaneously hypertensive rats (SHR) measured by percentage fall in cardiac rhythm (CR) at 1 mg/kg administered intraperitoneally at 1 h; type: functional, Heart; details: route intraperitoneal; procedure, shortened: as §1
Rattus norvegicus [15] = experiment: Antihypertensive activity in spontaneously hypertensive rats (SHR) measured by percentage fall in arterial pressure (AP) at 1 mg/kg administered intraperitoneally at 3 h; type: functional, Artery; details: route intraperitoneal; procedure, shortened: as §1
Rattus norvegicus [16] = experiment: Antihypertensive activity in spontaneously hypertensive rats (SHR) measured by percentage fall in arterial pressure (AP) at 1 mg/kg administered intraperitoneally at 24 h;No significance; type: functional, organism-based; parameters: dose 1 mg/kg; details: Artery; procedure, shortened: as §1
Homo sapiens [17] = species on record: Homo sapiens; details: 10e-5 M
Cavia porcellus [18] = species on record: Cavia porcellus; details: 100 mg/kg
Cavia porcellus [19] = species on record: Cavia porcellus; details: 30 mg/kg
Rattus norvegicus [20] = species on record: Rattus norvegicus; details: Heart, 1 mg/kg
Homo sapiens [21] = species on record: Homo sapiens; details: 10e-5 M; remark: listed apart in the source
Rattus norvegicus [22] = species on record: Rattus norvegicus; details: Artery, 1 mg/kg
Rattus norvegicus [23] = species on record: Rattus norvegicus; details: Heart, 1 mg/kg; remark: listed apart in the source
Rattus norvegicus [24] = species on record: Rattus norvegicus; details: Artery, 1 mg/kg; remark: listed apart in the source
Rattus norvegicus [25] = species on record: Rattus norvegicus; details: Heart, 1 mg/kg; remark: listed apart in the source
Cavia porcellus [26] = species on record: Cavia porcellus; details: 50 mg/kg
Cavia porcellus [27] = species on record: Cavia porcellus; details: 30 mg/kg; remark: listed apart in the source
Cavia porcellus [28] = species on record: Cavia porcellus; details: 50 mg/kg; remark: listed apart in the source
Rattus norvegicus [29] = species on record: Rattus norvegicus; details: Heart, 1 mg/kg; remark: listed apart in the source

## Cl.NNc1nncc2ccccc12 [HYDRALAZINE HYDROCHLORIDE]
Cavia porcellus [1]
  inhibition in vivo at 100 mg/kg: 75%
Rattus norvegicus [2]
  Decrease in CR: -5%
Rattus norvegicus [3]
  Decrease in CR: -2%
Homo sapiens [4]
  inhibition: inactive
Homo sapiens [5]
  inhibition: inactive
Rattus norvegicus [6]
  Decrease in AP: 20%
Rattus norvegicus [7]
  inhibition in vivo at 1 mg/kg: 20%
Rattus norvegicus [8]
  Decrease in blood pressure: 20%
Rattus norvegicus [9]
  Decrease in blood pressure: 48%
Rattus norvegicus [10]
  Decrease in blood pressure: 48%
Rattus norvegicus [11]
  Decrease in blood pressure: 40%
Rattus norvegicus [12]
  Decrease in blood pressure: 52%
Rattus norvegicus [13]
  Decrease in blood pressure: 60%
Rattus norvegicus [14]
  Decrease in CR: -7%
Rattus norvegicus [15]
  Decrease in AP: 20%
Rattus norvegicus [16]
  Decrease in AP: inactive
Homo sapiens [17]
  inhibition: inactive
Cavia porcellus [18]
  Inhibition %: inactive
Cavia porcellus [19]
  inhibition: inactive
Rattus norvegicus [20]
  Decrease in CR: inactive
Homo sapiens [21]
  Increase: inactive
Rattus norvegicus [22]
  inhibition: inactive
Rattus norvegicus [23]
  inhibition: inactive
Rattus norvegicus [24]
  Decrease in blood pressure: inactive
Rattus norvegicus [25]
  Decrease in blood pressure: inactive
Cavia porcellus [26]
  inhibition: inactive
Cavia porcellus [27]
  inhibition: inactive
Cavia porcellus [28]
  inhibition: inactive
Rattus norvegicus [29]
  inhibition: inactive
